The M2OR odorant receptor database

Columns and labels:
Settings in all cases: stereoisomer not certain
[1] = target: T1, OR2M3 (Homo sapiens) (UniProt Q8NG83)
T1 sequence (whole entry): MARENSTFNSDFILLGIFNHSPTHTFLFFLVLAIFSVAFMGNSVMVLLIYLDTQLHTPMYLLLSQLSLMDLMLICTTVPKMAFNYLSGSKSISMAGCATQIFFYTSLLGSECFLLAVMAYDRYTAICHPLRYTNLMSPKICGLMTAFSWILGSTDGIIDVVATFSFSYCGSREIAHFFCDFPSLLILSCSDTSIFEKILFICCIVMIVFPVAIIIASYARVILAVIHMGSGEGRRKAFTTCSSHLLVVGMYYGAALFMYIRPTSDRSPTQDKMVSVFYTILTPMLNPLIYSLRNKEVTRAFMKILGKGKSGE
Summary of the method: (§1)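 Values were gathered from published papers (main text and supplementary material), with extra details requested from the original authors when needed, and checked for typos and inconsistencies. Each receptor–molecule pair is called responsive (active) if the original authors judged the measured signal statistically different from baseline, and non-responsive (inactive) otherwise. Assay methods varied by source, often transient mammalian cell-line luciferase assays. Recorded details include cell line, G-protein, co-transfected protein and tags.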

[2] = system: OR2J3
Summary of the method: as §1
Target sequence in this assay (as listed by the source): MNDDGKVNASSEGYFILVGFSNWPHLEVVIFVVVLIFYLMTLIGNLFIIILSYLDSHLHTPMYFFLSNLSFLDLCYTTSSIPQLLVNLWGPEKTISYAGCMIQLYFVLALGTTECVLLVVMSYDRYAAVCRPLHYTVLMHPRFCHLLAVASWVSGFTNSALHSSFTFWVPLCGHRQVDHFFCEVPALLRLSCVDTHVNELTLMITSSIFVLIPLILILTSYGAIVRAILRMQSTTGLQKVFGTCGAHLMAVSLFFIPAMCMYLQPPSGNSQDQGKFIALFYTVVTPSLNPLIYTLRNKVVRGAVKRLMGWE

[3] = target: OR2K2 (Homo sapiens) (UniProt Q8NGT1)
Sequence of OR2K2 (Homo sapiens) (Q8NGT1 whole entry): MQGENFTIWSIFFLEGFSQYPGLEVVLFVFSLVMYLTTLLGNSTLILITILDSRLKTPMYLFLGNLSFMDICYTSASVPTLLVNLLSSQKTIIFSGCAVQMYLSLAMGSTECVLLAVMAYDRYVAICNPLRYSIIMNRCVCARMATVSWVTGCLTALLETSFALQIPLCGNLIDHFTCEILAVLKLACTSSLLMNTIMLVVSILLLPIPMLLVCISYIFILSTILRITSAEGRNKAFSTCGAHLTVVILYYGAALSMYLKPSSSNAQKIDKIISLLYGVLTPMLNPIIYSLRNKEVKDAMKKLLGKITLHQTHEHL
Summary of the method: as §1

[4] = target: T2, OR2L13 (Homo sapiens) (UniProt Q8N349)
T2 sequence (whole entry): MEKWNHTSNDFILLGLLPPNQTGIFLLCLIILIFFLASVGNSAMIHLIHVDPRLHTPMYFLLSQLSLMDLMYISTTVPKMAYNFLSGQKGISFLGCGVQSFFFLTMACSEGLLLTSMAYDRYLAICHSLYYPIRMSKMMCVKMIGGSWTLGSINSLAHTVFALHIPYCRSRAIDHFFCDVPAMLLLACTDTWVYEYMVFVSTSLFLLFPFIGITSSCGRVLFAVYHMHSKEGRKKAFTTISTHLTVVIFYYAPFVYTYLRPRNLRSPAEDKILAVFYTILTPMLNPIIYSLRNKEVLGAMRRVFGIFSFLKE
Summary of the method: as §1

[5] = target: OR2L2 (Homo sapiens) (UniProt Q8NH16)
Sequence of OR2L2 (Homo sapiens) (Q8NH16 whole entry): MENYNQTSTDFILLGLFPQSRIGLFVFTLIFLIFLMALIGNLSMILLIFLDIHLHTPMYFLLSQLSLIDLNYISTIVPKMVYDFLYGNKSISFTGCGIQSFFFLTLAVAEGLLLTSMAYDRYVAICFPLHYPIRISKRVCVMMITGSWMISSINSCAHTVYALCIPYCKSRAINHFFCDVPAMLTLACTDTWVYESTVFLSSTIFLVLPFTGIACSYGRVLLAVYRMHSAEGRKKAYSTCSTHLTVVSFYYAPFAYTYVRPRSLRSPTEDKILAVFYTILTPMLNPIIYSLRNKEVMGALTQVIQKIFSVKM
Summary of the method: as §1

[6] = target: OR2L3 (Homo sapiens) (UniProt Q8NG85)
Sequence of OR2L3 (Homo sapiens) (Q8NG85 whole entry): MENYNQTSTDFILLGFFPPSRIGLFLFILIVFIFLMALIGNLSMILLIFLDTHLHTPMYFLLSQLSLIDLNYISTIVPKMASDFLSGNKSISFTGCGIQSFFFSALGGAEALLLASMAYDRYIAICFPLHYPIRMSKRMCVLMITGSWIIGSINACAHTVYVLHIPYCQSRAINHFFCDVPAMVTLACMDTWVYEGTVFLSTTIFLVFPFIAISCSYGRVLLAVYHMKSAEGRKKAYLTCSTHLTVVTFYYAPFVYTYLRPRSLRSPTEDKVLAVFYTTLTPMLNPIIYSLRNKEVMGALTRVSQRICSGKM
Summary of the method: as §1

[7] = target: OR2L5 (Homo sapiens) (UniProt Q8NG80)
Sequence of OR2L5 (Homo sapiens) (Q8NG80 whole entry): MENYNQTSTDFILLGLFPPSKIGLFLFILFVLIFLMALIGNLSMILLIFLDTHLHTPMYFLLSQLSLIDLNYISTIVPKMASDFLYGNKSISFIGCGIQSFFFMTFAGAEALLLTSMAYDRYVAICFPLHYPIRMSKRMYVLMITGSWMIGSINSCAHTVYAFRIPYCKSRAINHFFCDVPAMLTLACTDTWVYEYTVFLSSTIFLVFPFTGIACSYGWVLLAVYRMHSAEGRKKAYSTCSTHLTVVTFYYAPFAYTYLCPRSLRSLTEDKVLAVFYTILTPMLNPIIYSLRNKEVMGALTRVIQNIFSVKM
Summary of the method: as §1

[8] = target: OR2L8 (Homo sapiens) (UniProt Q8NGY9)
Sequence of OR2L8 (Homo sapiens) (Q8NGY9 whole entry): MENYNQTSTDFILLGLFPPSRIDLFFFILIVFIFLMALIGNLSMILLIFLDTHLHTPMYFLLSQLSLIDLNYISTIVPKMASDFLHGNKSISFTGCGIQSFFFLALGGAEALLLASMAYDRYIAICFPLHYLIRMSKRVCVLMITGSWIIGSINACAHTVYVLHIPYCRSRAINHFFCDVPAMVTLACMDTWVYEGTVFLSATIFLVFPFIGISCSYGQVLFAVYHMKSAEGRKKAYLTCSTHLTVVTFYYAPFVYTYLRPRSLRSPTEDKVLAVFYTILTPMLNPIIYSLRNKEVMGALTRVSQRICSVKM
Summary of the method: as §1

[9] = target: OR2M2 (Homo sapiens) (UniProt Q96R28)
Sequence of OR2M2 (Homo sapiens) (Q96R28 whole entry): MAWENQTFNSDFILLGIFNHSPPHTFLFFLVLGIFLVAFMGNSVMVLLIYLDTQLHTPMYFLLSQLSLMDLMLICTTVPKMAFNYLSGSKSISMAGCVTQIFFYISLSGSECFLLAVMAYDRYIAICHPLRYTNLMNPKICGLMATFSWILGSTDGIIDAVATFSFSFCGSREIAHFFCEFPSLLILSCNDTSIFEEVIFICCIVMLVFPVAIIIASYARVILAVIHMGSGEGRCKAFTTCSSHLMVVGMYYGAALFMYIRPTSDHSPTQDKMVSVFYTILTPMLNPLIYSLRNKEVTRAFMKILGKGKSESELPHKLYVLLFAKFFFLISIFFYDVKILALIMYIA
Summary of the method: as §1

[10] = target: T3, OR2M4 (Homo sapiens) (UniProt Q96R27)
T3 sequence (whole entry): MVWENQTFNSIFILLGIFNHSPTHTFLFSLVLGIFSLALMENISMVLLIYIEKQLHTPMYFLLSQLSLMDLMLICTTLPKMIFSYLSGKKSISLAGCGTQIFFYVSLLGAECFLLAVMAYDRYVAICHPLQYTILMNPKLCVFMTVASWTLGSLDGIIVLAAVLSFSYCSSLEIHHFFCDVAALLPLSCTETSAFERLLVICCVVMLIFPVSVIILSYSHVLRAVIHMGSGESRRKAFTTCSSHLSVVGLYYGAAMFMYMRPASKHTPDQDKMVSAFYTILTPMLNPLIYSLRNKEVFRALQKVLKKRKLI
Summary of the method: as §1

[11] = target: OR2M5 (Homo sapiens) (UniProt A3KFT3)
Sequence of OR2M5 (Homo sapiens) (A3KFT3 whole entry): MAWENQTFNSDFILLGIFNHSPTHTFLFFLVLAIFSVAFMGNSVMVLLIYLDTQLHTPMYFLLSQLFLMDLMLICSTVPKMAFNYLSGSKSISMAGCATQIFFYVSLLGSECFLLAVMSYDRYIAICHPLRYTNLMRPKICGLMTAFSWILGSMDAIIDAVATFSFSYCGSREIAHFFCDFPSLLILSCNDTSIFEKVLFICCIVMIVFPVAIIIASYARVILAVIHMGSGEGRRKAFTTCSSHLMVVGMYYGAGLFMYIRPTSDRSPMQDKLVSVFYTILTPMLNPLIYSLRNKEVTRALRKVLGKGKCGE
Summary of the method: as §1

[12] = system: OR2M5 D11G
Sequence of OR2M5 D11G (as listed by the source, stated change not applied): as the sequence (A3KFT3 whole entry) above, with D11G counted along it
Summary of the method: as §1

[13] = target: T4, OR2M7 (Homo sapiens) (UniProt Q8NG81)
T4 sequence (whole entry): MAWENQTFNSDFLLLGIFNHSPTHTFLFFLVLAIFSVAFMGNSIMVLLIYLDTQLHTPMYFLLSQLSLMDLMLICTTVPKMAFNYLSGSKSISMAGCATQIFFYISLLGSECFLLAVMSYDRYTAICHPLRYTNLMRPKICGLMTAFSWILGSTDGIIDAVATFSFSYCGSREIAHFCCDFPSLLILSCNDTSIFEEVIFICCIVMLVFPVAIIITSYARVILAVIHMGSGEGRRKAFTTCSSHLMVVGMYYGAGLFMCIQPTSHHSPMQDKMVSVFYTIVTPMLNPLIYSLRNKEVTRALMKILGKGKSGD
Summary of the method: as §1

[14] = target: OR2S2 (Homo sapiens) (UniProt Q9NQN1)
Sequence of OR2S2 (Homo sapiens) (Q9NQN1 whole entry): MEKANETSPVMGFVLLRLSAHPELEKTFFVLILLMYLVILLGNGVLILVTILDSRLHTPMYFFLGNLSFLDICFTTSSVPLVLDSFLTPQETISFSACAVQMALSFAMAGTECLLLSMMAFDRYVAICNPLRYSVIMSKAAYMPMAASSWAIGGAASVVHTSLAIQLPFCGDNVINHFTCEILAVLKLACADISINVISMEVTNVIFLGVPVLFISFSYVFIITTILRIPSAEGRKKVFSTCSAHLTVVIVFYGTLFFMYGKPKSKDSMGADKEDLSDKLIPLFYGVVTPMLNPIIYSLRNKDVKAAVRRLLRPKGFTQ
Summary of the method: as §1

[15] = target: OR2T1 (Homo sapiens) (UniProt O43869)
Sequence of OR2T1 (Homo sapiens) (O43869 whole entry): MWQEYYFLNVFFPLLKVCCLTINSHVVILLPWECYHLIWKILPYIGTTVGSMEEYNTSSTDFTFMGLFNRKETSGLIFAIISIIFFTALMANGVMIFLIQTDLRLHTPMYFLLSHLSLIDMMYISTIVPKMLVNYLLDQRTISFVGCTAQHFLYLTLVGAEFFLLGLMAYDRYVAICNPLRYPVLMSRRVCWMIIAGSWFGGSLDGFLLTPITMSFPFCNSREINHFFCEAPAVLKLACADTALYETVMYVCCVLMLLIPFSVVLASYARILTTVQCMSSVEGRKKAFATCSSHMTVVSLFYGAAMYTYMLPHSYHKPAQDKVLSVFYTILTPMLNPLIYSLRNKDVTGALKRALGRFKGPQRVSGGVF
Summary of the method: as §1

[16] = target: T5, OR2T10 (Homo sapiens) (UniProt Q8NGZ9)
T5 sequence (whole entry): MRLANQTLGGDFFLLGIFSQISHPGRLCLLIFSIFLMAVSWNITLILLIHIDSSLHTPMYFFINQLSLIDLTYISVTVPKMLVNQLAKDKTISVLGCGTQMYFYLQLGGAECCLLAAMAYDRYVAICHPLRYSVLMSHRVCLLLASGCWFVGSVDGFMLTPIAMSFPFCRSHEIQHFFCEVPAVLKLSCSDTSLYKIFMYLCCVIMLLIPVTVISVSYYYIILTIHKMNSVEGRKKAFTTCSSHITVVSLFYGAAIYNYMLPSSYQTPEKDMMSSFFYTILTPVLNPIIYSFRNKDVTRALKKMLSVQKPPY
Summary of the method: as §1

[17] = target: OR2T11 (Homo sapiens) (UniProt Q8NH01)
Sequence of OR2T11 (Homo sapiens) (Q8NH01 whole entry): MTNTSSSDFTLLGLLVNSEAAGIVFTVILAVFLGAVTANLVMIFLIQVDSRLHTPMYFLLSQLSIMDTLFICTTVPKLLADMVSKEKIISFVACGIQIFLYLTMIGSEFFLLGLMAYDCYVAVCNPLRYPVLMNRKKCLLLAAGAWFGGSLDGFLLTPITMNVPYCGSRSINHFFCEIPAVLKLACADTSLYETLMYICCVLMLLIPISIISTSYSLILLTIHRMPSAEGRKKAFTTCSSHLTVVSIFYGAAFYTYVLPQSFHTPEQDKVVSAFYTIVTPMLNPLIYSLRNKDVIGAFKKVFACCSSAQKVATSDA
Summary of the method: as §1

[18] = target: OR2T12 (Homo sapiens) (UniProt Q8NG77)
Sequence of OR2T12 (Homo sapiens) (Q8NG77 whole entry): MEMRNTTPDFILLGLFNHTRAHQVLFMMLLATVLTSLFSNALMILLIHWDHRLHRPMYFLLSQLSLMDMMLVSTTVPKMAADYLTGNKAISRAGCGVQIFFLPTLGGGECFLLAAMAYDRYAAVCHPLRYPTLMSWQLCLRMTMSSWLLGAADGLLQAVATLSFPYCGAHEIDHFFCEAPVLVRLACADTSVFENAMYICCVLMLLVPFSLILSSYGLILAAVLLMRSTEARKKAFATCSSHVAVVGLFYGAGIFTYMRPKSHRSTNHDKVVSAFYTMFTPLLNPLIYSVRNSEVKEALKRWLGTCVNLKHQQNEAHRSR
Summary of the method: as §1

[19] = system: OR2J3; remark: listed apart in the source
Summary of the method: as §1
Target sequence in this assay (as listed by the source): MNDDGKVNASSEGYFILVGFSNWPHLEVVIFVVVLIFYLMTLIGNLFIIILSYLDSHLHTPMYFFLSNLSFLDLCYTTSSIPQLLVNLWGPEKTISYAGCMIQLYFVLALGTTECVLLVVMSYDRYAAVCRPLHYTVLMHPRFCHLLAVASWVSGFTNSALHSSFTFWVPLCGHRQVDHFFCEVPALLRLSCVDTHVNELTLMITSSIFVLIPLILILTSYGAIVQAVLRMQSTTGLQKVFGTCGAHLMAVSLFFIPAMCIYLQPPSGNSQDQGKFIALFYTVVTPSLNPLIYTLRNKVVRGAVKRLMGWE

[20] = system: OR2J3; remark: listed apart in the source
Summary of the method: as §1
Target sequence in this assay (as listed by the source): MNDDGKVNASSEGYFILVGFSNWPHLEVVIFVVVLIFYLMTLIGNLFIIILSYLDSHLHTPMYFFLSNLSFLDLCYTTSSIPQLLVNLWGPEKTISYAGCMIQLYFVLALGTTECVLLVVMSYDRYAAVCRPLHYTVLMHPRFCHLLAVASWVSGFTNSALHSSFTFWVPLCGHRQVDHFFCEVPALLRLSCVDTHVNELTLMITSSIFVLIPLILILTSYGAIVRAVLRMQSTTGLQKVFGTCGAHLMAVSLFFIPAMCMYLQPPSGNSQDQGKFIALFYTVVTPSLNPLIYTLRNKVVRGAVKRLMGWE

## Cc1ccccc1O
[1]
  odorant receptor agonist call: inactive

## C=CCOC(=O)Cc1ccccc1
[2]
  odorant receptor agonist call: inactive
[3]
  odorant receptor agonist call: inactive
[4]
  odorant receptor agonist call: inactive
[5]
  odorant receptor agonist call: inactive
[6]
  odorant receptor agonist call: inactive
[7]
  odorant receptor agonist call: inactive
[8]
  odorant receptor agonist call: inactive
[9]
  odorant receptor agonist call: inactive
[1]
  odorant receptor agonist call: inactive
[10]
  odorant receptor agonist call: inactive
[11]
  odorant receptor agonist call: inactive
[12]
  odorant receptor agonist call: inactive
[13]
  odorant receptor agonist call: inactive
[14]
  odorant receptor agonist call: inactive
[15]
  odorant receptor agonist call: inactive
[16]
  odorant receptor agonist call: inactive
[17]
  odorant receptor agonist call: inactive
[18]
  odorant receptor agonist call: inactive

## O=C(O)Cc1ccccc1
[1]
  odorant receptor agonist call: inactive

## CSSC
[1]
  odorant receptor agonist call: inactive

## Cc1c([N+](=O)[O-])c(C)c([N+](=O)[O-])c(C(C)(C)C)c1[N+](=O)[O-]
[3]
  odorant receptor agonist call: inactive
[4]
  odorant receptor agonist call: inactive
[6]
  odorant receptor agonist call: inactive
[7]
  odorant receptor agonist call: inactive
[8]
  odorant receptor agonist call: inactive
[9]
  odorant receptor agonist call: inactive
[1]
  odorant receptor agonist call: inactive
[11]
  odorant receptor agonist call: inactive
[13]
  odorant receptor agonist call: inactive
[14]
  odorant receptor agonist call: inactive
[15]
  odorant receptor agonist call: inactive
[16]
  odorant receptor agonist call: inactive
[17]
  odorant receptor agonist call: inactive
[18]
  odorant receptor agonist call: inactive

## COc1ccc(C=O)cc1
[4]
  odorant receptor agonist call: inactive
[1]
  odorant receptor agonist call: inactive

## C=CCSSCC=C
[1]
  odorant receptor agonist call: inactive

## O=CC=Cc1ccccc1
[19]
  odorant receptor agonist call: active
[2]
  odorant receptor agonist call: active
[20]
  odorant receptor agonist call: active
[10]
  odorant receptor agonist call: active
[16]
  odorant receptor agonist call: active

## CCC1CCC(=O)O1 (centres undefined)
[13]
  odorant receptor agonist call: inactive

## O=Cc1ccccc1
[10]
  odorant receptor agonist call: inactive
[16]
  odorant receptor agonist call: inactive

## Cc1ccc(O)c(C)c1
[1]
  odorant receptor agonist call: inactive

## SCc1ccco1
[1]
  odorant receptor agonist call: inactive

## CCOC(=O)Cc1ccccc1
[1]
  odorant receptor agonist call: inactive

## Cc1cccc(C)c1
[4]
  odorant receptor agonist call: inactive

## O=c1cc(O)c2ccccc2o1
[13]
  odorant receptor agonist call: inactive

## C=CCc1ccccc1
[13]
  odorant receptor agonist call: inactive

## C=CCc1ccc(OC)cc1
[1]
  odorant receptor agonist call: inactive
[16]
  odorant receptor agonist call: inactive
